Screening data from PubChem BioAssay.
A selection: hits, their analogues and other compounds. The true share with any hit is near 1.2%.
bovine MsrA act – bovine MsrA enzyme activators, primary screen, biochemical, absorbance, HTS; Methionine sulfoxide reductase A (Bos taurus); purified bovine MsrA, absorbance read-out; activation, % at 10.6 µM; 360,000 compounds, 0.3% hits; AID 602163, 2012; in the data active = activation above about 7.5%;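 note: 0% = vehicle and 100% = reference activator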
proCasp3 act – activators of human procaspase-3 D3A mutant, primary screen, biochemical, absorbance, PC-3 D3A mutant, single concentration | 330,000 compounds, 0.11% hits | Caspase-3 (Homo sapiens), P42574 | activation, % at 8.5 µM | recombinant procaspase-3 D3A, Ac-DEVD-pNA absorbance 405 nm;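 active = activation above the mean of all tested compounds plus 3 SD, cut at about 21% in these data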;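 note: 0% = DMSO alone and 100% = DMSO wells spiked with extra 5 µM PC-3 D3A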
Target sequence (P42574 whole entry D9A/D28A/D175A): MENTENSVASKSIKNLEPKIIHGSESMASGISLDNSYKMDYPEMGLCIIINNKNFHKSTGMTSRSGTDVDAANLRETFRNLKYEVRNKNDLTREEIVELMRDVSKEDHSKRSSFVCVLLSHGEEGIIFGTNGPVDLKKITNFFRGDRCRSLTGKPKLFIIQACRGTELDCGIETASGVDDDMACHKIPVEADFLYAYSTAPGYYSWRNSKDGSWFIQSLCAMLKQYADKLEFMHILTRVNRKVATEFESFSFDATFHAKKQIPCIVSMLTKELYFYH
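Assay system – Procaspase-3 D3A mutant, all three cleavage aspartates alanine · Controls – DMSO-only low control, 5 µM PC-3 D3A high control · Schedule – 1 h compound preincubation, 2 h substrate hydrolysis at 25 °C · Signal – 405 nm absorbance of p-nitroaniline, reads at 0 and 120 min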
MsrA inh – bovine MsrA enzyme inhibitors, primary screen, biochemical, absorbance, HTS; Methionine sulfoxide reductase A (Bos taurus); purified bovine MsrA, absorbance read-out; inhibition, % at 15.5 µM; 360,000 compounds, 0.75% hits; AID 651718, 2012; in the data active = inhibition above about 4.5%;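 note: 0% = vehicle wells with enzyme and 100% = reference inhibitor wells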
A1 inh – caspase 3/7 activation in MEF A1-2A-BIM cells, primary screen, A1 inhibitor project, cell-based, luminescence, HTS | caspase activation, % (concentration not given with the values) | Caspase-Glo 3/7 luminescence, 3 h; percent of clofoctol response, vehicle zero | 330,000 compounds, 0.066% hits;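 active = over half of replicate activation scores above 10%, or exactly half above 10 with the replicate mean above 10; inconclusive = replicate mean below 10 yet half the replicates above 10; inactive = over half of replicates below 10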
procasp7 counter – procaspase-7 activators, primary screen, counter-screen for procaspase-3 activator project, biochemical, absorbance, HTS, human | 330,000 compounds, 0.093% hits | recombinant procaspase-7, Ac-DEVD-pNA absorbance 405 nm; D23A/D198A/D206A triple mutant, cannot self-cleave; scale: DMSO 0, 5 µM enzyme 100 | AID 463210, 2010 | activation, % at 8.5 µM;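 active = percent activation above the screen-wide mean plus 3 SD, cut at about 25% in these data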
Target sequence (P55210 whole entry D23A/D198A/D206A): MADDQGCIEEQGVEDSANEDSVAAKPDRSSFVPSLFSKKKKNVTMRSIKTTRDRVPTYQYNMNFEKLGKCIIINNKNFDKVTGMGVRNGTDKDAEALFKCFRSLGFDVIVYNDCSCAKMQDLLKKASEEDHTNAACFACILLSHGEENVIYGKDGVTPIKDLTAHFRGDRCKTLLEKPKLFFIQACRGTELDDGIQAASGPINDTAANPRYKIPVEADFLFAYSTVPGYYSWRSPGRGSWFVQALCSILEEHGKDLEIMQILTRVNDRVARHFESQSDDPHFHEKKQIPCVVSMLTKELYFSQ
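Detection: p-Nitroaniline absorbance at 405 nm, read at 0 and 120 min; system: Uncleavable procaspase-7 mutant enzyme; evaluation: % activation from two-timepoint absorbance difference, scaled to controls; times: 1 h enzyme–compound preincubation and 2 h substrate reaction, both 25 °C; buffer or medium: Zinc-free HEPES pH 7.4 with 300 mM NaCl, 0.01% Triton X-100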
* hit, by the source's call; u = inconclusive; x = no result given.

SMILES	bovine MsrA act	proCasp3 act	MsrA inh	A1 inh	procasp7 counter
COc1ccc(-n2sc3ccccc3c2=O)cc1	5	x	1	x	x
O=C(Nc1ccc(Cl)cc1)c1nc[nH]c1C(=O)NCCN(CCNC(=O)c1[nH]cnc1C(=O)Nc1ccc(Cl)cc1)CCNC(=O)c1[nH]cnc1C(=O)Nc1ccc(Cl)cc1	-2	4	x	0	9
Cc1noc(C)c1COc1ccc(C(=O)OC(C)C(=O)Nc2ccc(N3CCOCC3)cc2)cc1 (configuration not stated)	-3	-1	1	5.8*	-2
Cc1cc(NC(=O)CCc2c[nH]c3ccccc23)ccc1Nc1cccnc1	x	x	1	x	x
COc1cc2c(c(OC)c1OC)C1(CCCCC1)CC2NS(=O)(=O)C(C)C (configuration not stated)	x	x	-2	x	x
CCOC(=O)Cc1csc(NC(=O)c2ccc(Br)o2)n1	-4	-7	1	-2	-1
C[C@@H]1CN([C@H](C)CO)C(=O)CCCn2cc(nn2)CO[C@H]1CN(C)S(=O)(=O)c1cn(C)cn1	x	x	0	x	x
CCOC(=O)/C(=C\c1cccnc1)C(=O)c1cc(C(C)=O)c(Nc2ccccc2)s1	-1	0	x	22*	-10
COc1ccc(C(=O)Nc2ccccc2-c2nnn(CC(=O)Nc3ccc4c(c3)OCCO4)n2)cc1	8.5*	-7	0	-1	0
CC1CN(c2nn3c(=O)c4ccccc4nc3c3ccccc23)CC(C)O1 (configuration not stated)	9.7*	7	1	-1	2
O=C(Nc1ccc([N+](=O)[O-])cc1)c1nc[nH]c1C(=O)NC1CCCCC1	-5	10	1	47*	6
O=C(NC1CCCCC1)C(=O)c1c[nH]c2ccccc12	-6	-5	1	-3	15
Cc1cc(C(=O)OCC(=O)NCc2ccco2)c(C)n1-c1ccc(F)cc1	8.5*	-6	-1	0	0
CCCCCCCCN1C(=O)[C@@H](CC(=O)NCCCOCCCC)C[C@@]2(C(=O)OC)C1=C[C@H](C(C)(C)C)O[C@@H]2C	x	x	0	x	x
COc1ccc(CCNC(=O)C2CCN(S(=O)(=O)c3ccc(OC)c(OC)c3)CC2)cc1OC	-2	3	-1	1	-10
O=C(CCCN1C(=O)c2cccc3cccc(c23)C1=O)N1CCN(c2ccccc2)CC1	-9	-4	1	0	-8
CN(C)c1ccc(-c2n(C)c3ccccc3[n+]2C)cc1	-11	2	4.6*	-1	3
CCOC(=O)Nc1ccc2c(c1)N(C(=O)CN(CC)CC)c1ccccc1CC2	0	x	-1	1	x
COc1ccc(-c2nc(NC(=O)c3n[nH]c(=O)c4ccccc34)sc2C)cc1	-1	14	0	6.7*	-2
Cc1c(C)c(C)c(C(=O)CCc2cccc(NC(=O)CCC(=O)O)c2)c(C)c1C	-4	9	0	11*	-6
CC1=NNC(=O)/C1=C\c1cn(-c2ccccc2)nc1-c1ccc(Cl)cc1	-8	-5	-1	41*	-6
CC(=O)c1cccc(NC(=O)c2ccc([N+](=O)[O-])o2)c1	4	2	1	0	1
C=CCN=C1NC(c2cccc(F)c2)C(C(=O)OC)=C(C)N1Cc1cccc(C(F)(F)F)c1 (configuration not stated)	x	x	-1	x	x
CC(C)c1c(C(=O)N/N=C/c2ccco2)nnn1-c1nonc1N	-3	8	3	0	2
Cc1c(CC(=O)N[C@@H](CCCNC(N)=O)C(=O)O)c(=O)oc2cc3oc4c(c3cc12)CCCC4	-7	-4	2	-1	8
SMILES	bovine MsrA act	proCasp3 act	MsrA inh	A1 inh	procasp7 counter
CC(=O)N(C)c1cc([N+](=O)[O-])ccc1OCc1ccccc1	-7	x	2	x	x
COC1=CC(=O)c2ccccc2C1=O	14*	-1	x	x	-7
COc1ccc(C2Nc3ccc4ccccc4c3-c3c2c(=O)oc2ccccc32)cc1 (configuration not stated)	-14	6	1	8.7*	11
CC(C)C(=O)Nc1ccc(-c2nc3ncccc3o2)cc1	1	-9	4.6*	-1	10
COC(=O)C1=C(C)N(C)C(=NCc2ccc(OC)cc2)NC1c1ccccc1 (configuration not stated)	x	x	1	x	x
CC(C)c1ccc2[nH]c(O)c(N=NC(=O)c3cccc(S(=O)(=O)Nc4ccc(Cl)cc4)c3)c2c1	-2	-2	0	13*	7
CCOc1cc(/C=N/NC(=O)c2cc(C)[nH]n2)ccc1OC(=O)c1ccc([N+](=O)[O-])cc1	x	4	x	1	-3
Cc1ccc2nc(-c3ccc(NC(=S)NC(=O)CC(C)C)cc3)sc2c1	-7	7	3	-1	7
COc1ccccc1-c1cc(C(F)(F)F)n2ncc(S(=O)(=O)c3ccccc3)c2n1	-11	6	9.4*	0	7
Cc1ccc(N2CC(C(=O)N/N=C/c3sccc3C)CC2=O)cc1 (configuration not stated)	-2	2	4.6*	0	3
Cc1ccc(NC(=O)/C(=C\c2ccc3c(c2)OCO3)NC(=O)c2ccco2)cc1	-7	-4	4.5*	0	4
COc1cc(/C=N/NC(=O)C(=O)/C=C2\NC3(CCCC3)Cc3ccccc32)ccc1O	-5	-7	3	0	-13
CC(C)Oc1ccc(-c2cc(C(=O)NCCN3CCOCC3)c3ccccc3n2)cc1	1	-3	4.6*	0	5
CCOc1cc(/C=N/NC(N)=O)ccc1OC(=O)c1ccc(C)cc1	x	1	x	1	-3
CN(C)c1ccc(/C=C(\NC(=O)c2ccccc2)C(=O)NCc2ccncc2)cc1	-4	0	4.7*	1	0
C=CCCC1CN(Cc2ccc(OC)cc2)S(=O)(=O)c2c(F)cccc2O1 (configuration not stated)	x	x	-1	x	x
CC1(C)C[C@H](O)[C@]2(CO)[C@H](O)C[C@]3(C)C(=CCC4[C@@]5(C)CC[C@H](O)C(C)(C)C5CC[C@]43C)[C@@H]2C1 (some centres not stated)	0	-3	0	14*	1
COc1ccc(NC2=NC(=S)N(c3ccccc3C)C23CCCCC3)cc1	-2	1	2	0	-2
CC1(c2nnnn2Cc2ccccc2)CCC(=O)N1CCc1ccc(O)cc1 (configuration not stated)	-8	x	1	x	x
CS(=O)(=O)c1ccc2nc(NC(=O)c3ccc(Cn4cc(Br)cn4)o3)sc2c1	-7	1	5.4*	1	-4
